# Bioassay records: PubChem, several laboratories
# CSN deneddyl inh – CSN deneddylation inhibition; hit rate 0.38% among 360,000; inhibition, % at 12.5 µM; Purified CSN, SCF-Nedd8-OG deneddylation, fluorescence polarization; Q92905;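 active = pattern-corrected inhibition above about 35%, with an unprinted fluorescence ratio check between 0.5 and 1.5, limit read from the data, passing the limit was not always enough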;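 note: 0% = enzyme with substrate and 100% = substrate without enzyme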
#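 Assay system: purified human Csn5 enzyme expressed in HEK293T cells; measure: % inhibition; also added: SCFSkp2-Nedd8OG substrate at 10 nM final; technique: fluorescence polarization; times: reaction 90 min, room temperature; medium: Tris buffer pH 7.5, NaCl, DTT, Tween-20, trehalose, ovalbumin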
# Neddyl block – blocks human cullin neddylation; AID 651699; hit rate 0.58% among 360,000; TR-FRET cullin neddylation, biochemical; inhibition, % at 25 µM; P61081+Q13564; in the data active = inhibition above about 36%
# Target sequence (P61081 whole entry, looked up): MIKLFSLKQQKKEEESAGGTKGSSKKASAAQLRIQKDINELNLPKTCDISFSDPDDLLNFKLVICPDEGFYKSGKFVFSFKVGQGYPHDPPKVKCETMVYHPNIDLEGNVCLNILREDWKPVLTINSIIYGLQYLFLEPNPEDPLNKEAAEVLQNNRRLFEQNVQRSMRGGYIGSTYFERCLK
# Target sequence (Q13564 whole entry, looked up): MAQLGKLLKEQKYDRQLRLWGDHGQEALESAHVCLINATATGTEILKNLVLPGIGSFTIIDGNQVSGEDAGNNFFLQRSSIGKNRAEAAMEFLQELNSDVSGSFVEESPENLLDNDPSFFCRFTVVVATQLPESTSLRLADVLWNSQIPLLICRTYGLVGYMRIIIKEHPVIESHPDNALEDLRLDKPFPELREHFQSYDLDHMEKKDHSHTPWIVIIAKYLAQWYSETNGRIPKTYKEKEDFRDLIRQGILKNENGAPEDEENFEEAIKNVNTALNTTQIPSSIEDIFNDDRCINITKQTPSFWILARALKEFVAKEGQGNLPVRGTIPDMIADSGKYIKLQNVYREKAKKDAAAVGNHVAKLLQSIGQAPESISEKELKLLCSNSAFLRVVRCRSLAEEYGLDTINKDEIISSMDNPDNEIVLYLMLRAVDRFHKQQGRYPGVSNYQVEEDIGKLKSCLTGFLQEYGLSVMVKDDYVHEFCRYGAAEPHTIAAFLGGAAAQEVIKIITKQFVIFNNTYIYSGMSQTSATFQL
# Rin1 Abl inh – blocks binding of human Rin1 to Abl; P00519+Q13671; TR-FRET Rin1/Abl binding, biochemical; inhibition, % at 7.35 µM; hit rate 0.4% among 360,000; AID 588664; in the data active = inhibition above about 5%, passing the limit was not always enough
# Rpn11 inh – Rpn11 (human) deubiquitinase inhibition; O00487; human 26S proteasome, Ub4-pepOG fluorescence polarization; 20S core pre-blocked with epoxomicin; inhibition, % at 20 µM; hit rate 0.59% among 360,000;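 active = inhibition at 20 µM, scaled to each plate's controls, above about 33%, limit read from the data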
# TPT1 inh – C. albicans TPT1 enzyme inhibition; hit rate 0.81% among 300,000; recombinant caTPT1, FP RNA substrate dephosphorylation; inhibition, % at 5 µM;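 active = inhibition above the mean of all tested compounds plus 3 SD, set per screening campaign, cut at about 24% in these data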;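 note: plate controls were DMSO alone for no effect and ferristatin control at 100 nM for full effect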
# HNF4A DNA FP – change in binding of human HNF4 alpha to DNA; P41235; activity change, % at 10 µM; HNF4a-FITC DNA binding, fluorescence polarization, 1 h; hit rate 0.3% among 360,000; AID 1224865; in the data active = activity change above about 30%, passing the limit was not always enough
# Neddyl inh conf – confirmation of human cullin neddylation inhibitors. shares compounds with Neddyl block. TR-FRET cullin neddylation biochemical assay. calls only at 25 µM. hit rate 13% among 1,800. AID 652217; in the data active = inhibition above about 40%;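 note: neddylation substrate is the cullin 1 ring ligase complex with SKP2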
# * = called active by the depositor; i = inactive; . = not tested or not shown; + = active, no number. A selection: hits, their analogues and other compounds. The true share with any hit is near 2.4%.
SMILES,CSN deneddyl inh,Neddyl block,Rin1 Abl inh,Rpn11 inh,TPT1 inh,HNF4A DNA FP,Neddyl inh conf
Cc1cc2nc(-c3cccc(Cl)c3)c(Cc3cccc(Cl)c3)n2c(C)c1Br,7,-93,.,.,.,6,.
COc1cc(/C=C/C(=O)NCc2cccnc2)cc(OC)c1OC,1,47*,-4,-4,0,1,i
Cc1ccc(C2=Nc3ccccc3N(C(=O)c3ccccc3)C(C)C2)cc1 (stereo not drawn),1,8,-1,1,-3,-2,.
CON(C)C(=O)C[C@@H]1C[C@H](OC(=O)c2ccc([N+](=O)[O-])cc2)CN1C(=O)OC(C)(C)C,-4,-52,1,12,.,7,.
Cc1ccc(N(CN2C(=O)c3ccccc3C2=O)C(=O)c2ccc([N+](=O)[O-])cc2[N+](=O)[O-])cc1,0,-28,-2,6,-1,5,.
CCCCn1nnnc1C1(C)CCC(=O)N1CC(F)(F)F (stereo not drawn),-1,3,.,.,.,2,.
CCOc1cc(/C=C2/C(=N)N3C(=NC2=O)SN=C3S(=O)(=O)C(C)C)ccc1OC(=O)c1ccco1,28,-85,-1,.,15,39*,.
CC(=O)/C(N=Nc1c(C)n(C)n(-c2ccccc2)c1=O)=C(\C)O,-6,-28,-5,4,-4,-2,.
Cc1cccc(-c2c3c(nc4c2c(=O)n(C)c(=O)n4C)-c2ccccc2C3O)c1 (stereo not drawn),1,-16,-2,5,-1,-4,.
O=C(CCCc1c[nH]c2ccccc12)N1CCN(c2ccc(N3CCOCC3)nn2)CC1,0,44*,0,-9,-1,3,+
CCCS(=O)(=O)NC(=O)C1(C)CCN(C(=O)c2ccc(OC(F)F)cc2)C1 (stereo not drawn),-2,-11,0,-5,.,2,.
O=C1CCC(C(=O)N2CCCC(C(=O)c3ccc4c5c(cccc35)CC4)C2)=NN1 (stereo not drawn),3,43*,1,4,-1,3,+
COc1ccccc1/C=N/Nc1cc(C)nc2ccc(C)cc12,-2,40*,0,-5,-1,-1,i
N=c1c(S(=O)(=O)c2ccccc2)cc2c(=O)n3ccccc3nc2n1CCCN1CCOCC1,1,63*,-6,-2,4,3,i
CCc1c(C)[nH]n(-c2nc(-c3ccccc3)cs2)c1=O,-9,1,0,3,3,-1,.
Cn1c(N)c(C(=O)CSc2nc3ccccc3[nH]2)c(=O)n(C)c1=O,-8,2,0,-1,-4,2,.
CCOC(=O)c1nnn(-c2nc(OC)nc(N3CCCC3)n2)c1-c1ccccc1,-1,-12,-1,-2,-3,3,.
OC(c1ccccc1)(c1nc(-c2ccc(F)c(Cl)c2)cs1)C(F)(F)F (stereo not drawn),1,-2,-1,1,.,-2,.
CC(C)C(C)NC(=O)COn1nnc2ccc(S(=O)(=O)N3CCOCC3)cc21 (stereo not drawn),-1,5,0,7,.,1,.
COc1ccc(OC)c(C=NNC(=O)c2ccc(NS(=O)(=O)c3cccs3)cc2)c1,2,55*,1,6,.,5,.
O=C1c2ccccc2C(O)(c2ccccc2)N1C1CC1 (stereo not drawn),-3,-9,3,2,-1,1,.
Cc1occc1C(=O)N/N=C/c1ccc(N(C)C)cc1,2,39*,-2,-7,2,2,.
COC(=O)c1sccc1NC(=O)/C=C/c1ccc(Cl)cc1Cl,-1,41*,1,-6,-2,-3,i
COc1ccc(-c2cnc3ccccc3n2)cc1NC(=O)CNC(=O)c1ccccc1,-2,39*,0,9,-2,2,i
COc1ccc(NC(=O)CN(C)C(=O)/C=C/c2cn(-c3ccccc3)nc2-c2cccs2)cc1,2,44*,-1,4,3,-4,i
SMILES,CSN deneddyl inh,Neddyl block,Rin1 Abl inh,Rpn11 inh,TPT1 inh,HNF4A DNA FP,Neddyl inh conf
CCCc1ccc2oc(C(=O)N3CCN(c4cnccn4)CC3)c(C)c2c1,-2,40*,2,-1,2,2,i
COc1ccc(C(=O)c2ccc(OC)c(OC)c2)cc1OC,1,-53,-1,5,1,-2,.
O=C(NNC1=Nc2ccccc2SC1)c1ccccc1F,-6,17,0,-5,0,2,.
Cc1cc(F)ccc1S(=O)(=O)Nc1ccccc1C(=O)NCc1cccnc1,-1,44*,-1,-6,2,3,i
O=S(=O)(O)c1cc(O)c2cc(Nc3ccccc3)ccc2c1,51,44*,-2,-8,.,-60,.
COc1ccc(CCNC(=O)CC2Nc3cc(C)c(C)cc3NC2=O)cc1OC (stereo not drawn),4,40*,-3,19,6,8,i
CCC(=O)Nc1nnc(/C=C/c2ccccc2)s1,0,47*,-4,1,-1,1,i
CCN(CC)c1ccc(/C=N/NC(=O)c2ccco2)cc1,-2,.,-2,-9,5,3,.
CCOc1ccccc1CNc1ccc(N2CCOCC2)c(C(=O)O)c1,4,41*,2,5,-4,0,i
COc1ccccc1N1CCN(CC(O)c2ccc3cc[nH]c3c2)CC1 (stereo not drawn),-2,44*,0,4,1,4,i
CN(Cc1ccccc1)S(=O)(=O)c1ccc(Cl)c(C(=O)N2CCC(C(N)=O)CC2)c1,-2,-7,0,2,.,-1,.
COC(=O)c1ccccc1N/C=C1\CCc2c(c(C)nn2-c2ccccn2)C1=O,2,38*,-2,-5,-2,-3,i
CCCCOC(=O)N/N=C/C=C/c1ccccc1,3,-14,1,0,-4,0,.
COCCCNC(=O)/C(C#N)=C/c1c(N2CCN(c3ccccc3)CC2)nc2ccccn2c1=O,9,62*,-3,-8,5,-1,+
Cc1cc2c(cc1C)NC(CC(=O)NCc1ccccc1)C(=O)N2 (stereo not drawn),1,24,-8,53*,12,21,.
COc1ccc(C(=O)NC(=S)NNC(=O)[C@H]2C[C@@H]2c2ccccc2)cc1OC,-9,39*,1,3,0,-1,i
CCOC(=O)c1nsnc1NCCSC(=N)N,-4,40*,5,-1,2,1,i
N#CCCn1cc(C=O)c(-c2cccs2)n1,-7,11,-5,2,0,-1,.
CCC1CCCCN1CCNS(=O)(=O)c1ccc2c(c1)oc(=O)n2C (stereo not drawn),0,9,-5,5,1,-4,.
CC[C@H](C)[C@H](NC(=O)OCc1ccccc1)C(=O)OCC(=O)N1CCN(c2ccc(F)cc2)CC1,-1,-16,1,1,.,-1,.
C/C(=N\NC(=O)c1nnn(-c2nonc2N)c1CN1CCCCCC1)c1ccc(Br)cc1,4,13,0,-3,-1,2,.
N#Cc1cc2c(=O)n3ccccc3nc2n(CCCn2ccnc2)c1=N,4,46*,-10,5,-3,-1,i
